Results on 18 compounds are retold here after PubChem BioAssay.

The nature of assay [1]: S. cerevisiae growth inhibition in permissive medium (OD615), pilot counter-assay for S. cerevisiae lifespan shortening project, permissive growth control (AID 705;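 active = growth inhibition above 25% in both replicates, a cutoff set 3 SD above the mean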). To be noted: OD615, 24 h, at 10 µM, stronger effect = higher value. The procedure, abridged:
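Material: engineered DeaD yeast; Compound: one dose 10 µM, DMSO 0.25% final; Detection: absorbance (optical density) at 615 nm; Buffer or medium: permissive raffinose/galactose medium; Timing: 24 h exposure, 30 °C.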

A short description of assay [2]: S. cerevisiae growth inhibition in restrictive medium, OD615, pilot screen, restrictive growth control, yeast lifespan reduction project (AID 706;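 active = growth inhibition above a set limit, 3 SD over mean compound inhibition, in both replicates, cut at about 43% in these data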;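 note: modified DeaD lifespan yeast strain shifted to restrictive glucose medium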). Conditions: OD615, 48 h, at 10 µM, stronger effect = higher value. The procedure, abridged: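 Buffer or medium: restrictive glucose medium (CSMM-D); test system: modified S. cerevisiae; doses: single dose of 10 µM compound final, 0.25% DMSO; schedule: 48 h compound exposure at 30 °C; detection: absorbance (optical density) measured at 615 nm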

Assay [3] in a line: doxorubicin toxicity protection in MRP-1 cells – H69AR cells, CellTiter-Glo, duplicate, MRP-1 activator project, pilot screen (AID 807;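 active = viability increase at or above a cutoff of the median across tested compounds plus 3 SD, cut at about 8.5% in these data, passing the limit was not always enough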;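 note: compound pretreatment 18-22 h then 72 h combined with doxorubicin; 0% = doxorubicin alone and 100% = vehicle without doxorubicin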). To be noted: H69AR viability with doxorubicin, CellTiter-Glo luminescence; at 10 µM; stronger effect = higher value.
Assay [4] is described as follows: viability of HCT116 without oncogenic beta-catenin – human colon tumor cells, pilot screen (AID 823).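 Note: 0% = wells killed by 20 µM Hyamine and 100% = untreated DMSO cell wells.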 To be noted: HCT116 beta-catenin knockout viability, CellTiter-Glo, 60 h; at 10 µM; stronger effect = lower value.
Assay [5] is described as follows: viability of PTEN-null HCT116 cells – cell-based, HCT116 clonal line, CellTiter-Glo, pilot screen (AID 824;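 active = viability at or below 27.92% in each of two runs, the all-compound median minus 4 SD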;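 note: 0% = 20 µM Hyamine control and 100% = vehicle cell control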). Conditions: HCT116 PTEN-deleted viability, 60 h, at 10 µM, stronger effect = lower value.
Assay [6] is described as follows: RAM pathway blockade in budding yeast – dse1pr::URA3 reporter, 5-FOA selection, pilot screen (AID 869;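 active = inhibition over a set limit, the all-compound mean plus 3 SD, in both replicate runs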;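 note: 0% = DMSO wells with no growth and 100% = 10 µM 1-NA-PP1 with full growth; RAM network block rescues cells from 5-FOA so hits raise OD615 growth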). Conditions: S. cerevisiae dse1pr::URA3 5-FOA growth, OD615, 2 d; at 10 µM; stronger effect = higher value; strain carries analog-sensitive mutant Cbk1 kinase.
Assay [7] in a line: RAM signaling pathway blockade in yeast – S. cerevisiae, Pdr1DBD-CYC8 efflux-inhibited sensitized strain, primary screen (AID 1298;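 active = RAM network inhibition above 8.4% in each of two replicates, 3 SD over the compound average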;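 note: 0% = DMSO untreated cells without growth and 100% = 10 µM 1-NA-PP1 full growth; higher means more yeast growth rescued from 5-FOA killing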). To be noted: S. cerevisiae cbk1-as DSE1-URA3 strain, 5-FOA growth OD615, 2 d; at 50 µM; stronger effect = higher value.

Each structure is given as a SMILES string. Values without a mark were called inactive. Records with an inconclusive call do not appear. Activity calls are given as the source filed them.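 Rule for the calls, unless noted: active = cell viability at or below a set limit in both duplicate runs, the limit being the all-compound median minus 4 SD (cut at about 23% in these data, passing the limit was not always enough); inconclusive = no clear call, values can overlap the other calls; inactive = the rest.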

On to `Cn1c(NC(=O)CC2CCCCC2)cc(=O)n(C)c1=O`, for which the figures for the growth inhibition in assay [1] and in assay [2] were -14% and -21.6%, respectively. Further, the viability increase in assay [3] is -0.04%. In addition, the viability in assay [4] was 93.3%; in assay [5], 87%. For the same compound, the inhibition in assay [6] is 0.43%. In assay [7], the RAM network inhibition is -0.37%.
As for `COc1ccc(-c2cc(C(F)(F)F)n3nc(C(=O)N4CCCC4)cc3n2)cc1`, the growth inhibition was -5.39% in assay [1] and -2.34% in assay [2]. In addition, the viability increase in assay [3] is -3.39%. In addition, the viability in assay [4] is 93.9%; in assay [5] it was 84.7%. Besides, the inhibition in assay [6] is 1.71%. Besides, the RAM network inhibition in assay [7] is 7.1%.
`CCOC(=O)C1=C(C)NC(=O)NC1c1ccco1` (stereo unspecified): the results for the growth inhibition in assay [1] and in assay [2] were 1.02% and -9.79%, respectively. Moreover, the viability increase in assay [3] was -3.38%. Also, the figures for the viability in assay [4] and in assay [5] were 103% and 105%, respectively. Further, the inhibition in assay [6] was -0.995%. Further, the RAM network inhibition in assay [7] was -0.57%.
In the case of `CCOC(=O)c1[nH]c(=O)[nH]c1COC(=O)c1cc2ccccc2o1`, the results for the growth inhibition in assay [1] and in assay [2] were -14.6% and -12.6%, respectively. In addition, the viability increase in assay [3] is -1.09%. Besides, the results for the viability in assay [4] and in assay [5] were 92.6% and 105%, respectively. In addition, the inhibition in assay [6] was -0.22%. The RAM network inhibition in assay [7] is 2.38%.
On to `CC1CCCN(Cc2nc3c(c(=O)n(C)c(=O)n3C)n2Cc2c(F)cccc2Cl)C1` (stereo unspecified), for which the results for the growth inhibition in assay [1] and in assay [2] were -8.39% and -6.31%, respectively. Moreover, in assay [3], the viability increase was -4.6%. The viability in assay [4] was 84.4%; in assay [5], 80.2%. In assay [6], the inhibition is 1.09%. The RAM network inhibition in assay [7] is 10.9%.
As for `CCN1c2ccccc2NC2N=C(OC)C(c3ccccc3)C21` (stereo unspecified), the growth inhibition in assay [1] was -38.2%; in assay [2], 7.12%. The viability increase in assay [3] is -8.25%. Moreover, the viability was 3.31% (active) in assay [4] and 2.97% (active) in assay [5]. For the same compound, the inhibition in assay [6] is 2.47%. In assay [7], the RAM network inhibition was 3.8%.
For the compound `COc1ccccc1NC(=O)CSc1nnc(Cn2c(=O)sc3ccccc32)n1C`, the growth inhibition was -3.61% in assay [1] and 5.22% in assay [2]. For the same compound, the viability increase in assay [3] is -4.11%. The viability was 100% in assay [4] and 87.9% in assay [5]. For the same compound, the inhibition in assay [6] was 2.21%. In addition, the RAM network inhibition in assay [7] is 4.37%.
As to `COCC(=O)Nc1ccc(C(N)=O)cc1`, the figures for the growth inhibition in assay [1] and in assay [2] were -13.6% and -6.43%, respectively. In addition, the viability increase in assay [3] was -0.44%. In addition, the results for the viability in assay [4] and in assay [5] were 96.5% and 95.3%, respectively. Further, the inhibition in assay [6] is 1.91%. Further, the RAM network inhibition in assay [7] is 7.41%.
Regarding `O=C(CC1NCCNC1=O)OCCCc1ccccc1` (stereo unspecified), the growth inhibition in assay [1] is -0.955%; in assay [2] it was -2.82%. Besides, the viability increase in assay [3] is 0.07%. Further, the viability was 99.1% in assay [4] and 99.9% in assay [5]. For the same compound, the inhibition in assay [6] is 1.09%. Besides, the RAM network inhibition in assay [7] was 5.29%.
For `O=C(Nc1sc2c(c1C(=O)O)CCCCC2)c1ccco1`, the growth inhibition is -3.7% in assay [1] and -9.4% in assay [2]. The viability increase in assay [3] was -1.32%. Also, the viability is 88.7% in assay [4] and 78.5% in assay [5]. Moreover, the inhibition in assay [6] was -0.91%. For the same compound, in assay [7], the RAM network inhibition was -1.46%.
Turning to `O=C(CSc1ccccc1)NCc1cccnc1`, the growth inhibition was -4.86% in assay [1] and -3.68% in assay [2]. In addition, the viability increase in assay [3] is -1.64%. Besides, the values for the viability in assay [4] and in assay [5] were 99.5% and 97%, respectively. Moreover, the inhibition in assay [6] is 0.995%. For the same compound, the RAM network inhibition in assay [7] was 0.53%.
On to `CC(=O)c1cccc(NC(=O)C2CCCC2)c1`, for which the growth inhibition in assay [1] is -9.02%; in assay [2] it was -23.5%. For the same compound, the viability increase in assay [3] was -0.26%. Moreover, the viability in assay [4] is 102%; in assay [5] it was 95.4%. Besides, in assay [6], the inhibition was 1.08%. For the same compound, the RAM network inhibition in assay [7] is -2.18%.
As for `O=C(Nc1cccc2ccccc12)N1CCN(c2ccc(F)cc2)CC1`, the growth inhibition in assay [1] is -12.3%; in assay [2] it was -14.3%. Further, in assay [3], the viability increase was -1.74%. In addition, the values for the viability in assay [4] and in assay [5] were 98.6% and 98.8%, respectively. Besides, in assay [6], the inhibition was 1.88%. For the same compound, the RAM network inhibition in assay [7] was 3.08%.
For `COc1cccc(-n2nnc3c(=O)n(Cc4cccc(C)c4)cnc32)c1`, the values for the growth inhibition in assay [1] and in assay [2] were -8.22% and -5.66%, respectively. Besides, in assay [3], the viability increase was 0.31%. For the same compound, the viability is 104% in assay [4] and 89.7% in assay [5]. The inhibition in assay [6] is 0.335%. For the same compound, the RAM network inhibition in assay [7] was 5.49%.
On to `COC(=O)c1ccccc1NC(=O)CSc1nccn1C`, for which the growth inhibition in assay [1] was -3.94%; in assay [2], 2.94%. Also, the viability increase in assay [3] was -0.69%. Also, the viability was 93.1% in assay [4] and 92.2% in assay [5]. In assay [6], the inhibition is 1.27%. Besides, the RAM network inhibition in assay [7] is 2.31%.
Turning to `O=C(CC(c1ccccc1)c1ccccc1)Nc1ncn[nH]1`, the figures for the growth inhibition in assay [1] and in assay [2] were -5.6% and 9.86%, respectively. In assay [3], the viability increase was 4.51%. In addition, the values for the viability in assay [4] and in assay [5] were 100% and 90.1%, respectively. Further, the inhibition in assay [6] was -0.035%. Moreover, the RAM network inhibition in assay [7] is 3.78%.
Consider `O=C(O)CCc1ccc(-c2cccs2)n1-c1ccc(C(=O)O)cc1`, for which the growth inhibition is -3.21% in assay [1] and 3.42% in assay [2]. The viability increase in assay [3] is -0.51%. Moreover, the viability is 98.7% in assay [4] and 93.5% in assay [5]. Also, the inhibition in assay [6] is 2.39%. In assay [7], the RAM network inhibition was -0.68%.
Take `O=C(CN1CCN(C(=O)c2ccco2)CC1)Nc1ccccc1-c1ccccc1`: the growth inhibition in assay [1] is 6.65%; in assay [2], 6.94%. For the same compound, the viability increase in assay [3] is -2.16%. Besides, the viability is 91% in assay [4] and 86.1% in assay [5]. Besides, the inhibition in assay [6] was 1.32%. Also, the RAM network inhibition in assay [7] was 3.75%.
